Laboratory results: article PMC3592994 (Hepatology (Baltimore, Md.), 2013)
Counter-ions that a name gives are not always drawn.

Tests used:
[1] = test system: Bsep, Mdr2, Ost-β, Sult2a1, Shp, Ntcp; assay: Hepatic gene expression in gavaged mice; type: in vivo, mouse
In short: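 Female C57BL6 mice aged 7–8 weeks were gavaged twice daily for 2 days with 200 μL 20% cyclodextrin, 50 mg/kg cholic acid, or cholic acid plus 500 mg/kg test compound. Livers were harvested at 4 pm on day 2 after an 8-h fast, and hepatic gene expression was measured. Data are mean ± SEM, n = 6, by one-way ANOVA.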

[2] = test system: BSEP, SHP; assay: BSEP and SHP gene expression in primary human hepatocytes; type: cell-based; settings: 50 μM, 24 hours
[3] = test system: BSEP, SHP, CYP7A1; type: cell-based, human; settings: 50 μM, 24 hours; for induction of BSEP gene expression: scrambled siRNA group; for repression of CYP7A1 expression: siScramble group; for induction of SHP gene expression: siScrambled group, versus vehicle
[4] = target: T1, FXRα2 (Homo sapiens, UniProt Q96RI1); type: cell-based; settings: for FXR transactivation relative to vehicle-treated control: 50 μM compound; for FXR transactivation relative to vehicle-treated control / EC50: 24 hours; for EC50: read-out: EC50 of FXR transactivation, agonist mode, 0-100 μM
T1 sequence (Q96RI1 1-472 isoform Q96RI1-2): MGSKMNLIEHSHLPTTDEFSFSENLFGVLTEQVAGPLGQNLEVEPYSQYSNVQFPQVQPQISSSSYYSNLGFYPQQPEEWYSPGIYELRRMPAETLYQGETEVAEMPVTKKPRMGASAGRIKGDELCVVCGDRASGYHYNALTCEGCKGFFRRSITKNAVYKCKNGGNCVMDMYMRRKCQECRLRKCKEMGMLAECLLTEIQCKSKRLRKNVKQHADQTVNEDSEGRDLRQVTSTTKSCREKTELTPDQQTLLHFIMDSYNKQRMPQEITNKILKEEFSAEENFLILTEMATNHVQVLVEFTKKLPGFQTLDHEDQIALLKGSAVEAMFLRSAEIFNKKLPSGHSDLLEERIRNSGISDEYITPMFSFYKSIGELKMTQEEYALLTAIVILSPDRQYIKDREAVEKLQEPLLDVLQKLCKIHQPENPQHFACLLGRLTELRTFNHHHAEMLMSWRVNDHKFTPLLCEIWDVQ
T1 sequence (P19793 1-462 partner): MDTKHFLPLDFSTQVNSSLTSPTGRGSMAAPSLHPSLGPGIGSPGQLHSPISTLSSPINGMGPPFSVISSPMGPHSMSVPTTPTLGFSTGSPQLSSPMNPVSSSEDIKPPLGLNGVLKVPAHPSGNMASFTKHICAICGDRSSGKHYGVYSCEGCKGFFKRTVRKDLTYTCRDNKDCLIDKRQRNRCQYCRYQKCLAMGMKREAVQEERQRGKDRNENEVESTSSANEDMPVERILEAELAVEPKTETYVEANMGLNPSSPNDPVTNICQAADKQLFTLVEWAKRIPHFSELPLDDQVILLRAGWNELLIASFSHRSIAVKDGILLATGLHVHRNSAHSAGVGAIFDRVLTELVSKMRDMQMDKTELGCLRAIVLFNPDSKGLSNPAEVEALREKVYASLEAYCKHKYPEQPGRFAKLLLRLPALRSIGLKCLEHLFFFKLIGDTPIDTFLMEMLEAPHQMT

[5] = target: T2, FXR-LBD (Homo sapiens, UniProt Q96RI1); assay: HTRF cofactor; type: biochemical; settings: for CDCA-mediated recruitment of SRC-1 peptide to FXR-LBD: 9 or 100 μM CDCA, 0-600 μM compound, dose-dependent; for recruitment of SRC-1 peptide to FXR-LBD by compound alone: agonist mode, no CDCA
T2 sequence (Q96RI1 244-472 isoform Q96RI1-2): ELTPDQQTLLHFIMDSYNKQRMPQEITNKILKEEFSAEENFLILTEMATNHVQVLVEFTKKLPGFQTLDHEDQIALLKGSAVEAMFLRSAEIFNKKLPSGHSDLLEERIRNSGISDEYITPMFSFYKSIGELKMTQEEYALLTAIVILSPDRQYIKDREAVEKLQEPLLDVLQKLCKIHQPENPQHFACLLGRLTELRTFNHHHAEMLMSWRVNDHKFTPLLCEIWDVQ

[6] = test system: FXR-mediated bile acid efflux in Huh7 cells; assay: Huh7 3H-taurocholic acid efflux; type: cell-based, human
In short: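 Huh7 cells were pretreated overnight with vehicle or 0.5 μM GW4064 with or without 25–50 μM test compound. Cells were washed for 1.5 h, then ³H-taurocholic acid efflux over 5 min was measured. Data are mean ± SEM, n = 3, by one-way ANOVA.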

[7] = test system: BSEP; assay: BSEP protein western blot in Huh7 cells; type: cell-based, human; settings: 0.5 μM GW4064, 24 hours
[8] = test system: FGF19; assay: Secreted FGF19 in Huh7 cell culture media; type: cell-based, human; settings: for levels of secreted FGF19: 0.5 μM GW4064
In short: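 Huh7 cells were incubated for 24 h with 0.5 μM GW4064 plus 0–100 μM test compound. FGF19 secreted into the culture medium was then assayed. Data are mean ± SEM, n = 3, by one-way ANOVA.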

[9] = test system: BSEP; settings: X. laevis oocytes expressing BSEP ref 20; cited from earlier work
[10] = Serum bile acid concentrations in gavaged mice; type: in vivo, mouse; settings: CA+PM5S co-gavaged mice versus vehicle or CA groups
In short: (§1)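 Female C57BL6 mice aged 7–8 weeks were orally gavaged twice daily for 2 days (day 1 at 5:30 and 10:30 pm; day 2 at 8:30 am and 1:30 pm). Groups received 200 μL 20% cyclodextrin, 50 mg/kg cholic acid, or cholic acid plus 500 mg/kg test compound. After an 8-h fast, serum was collected at 4 pm on day 2 and analysed by UPLC/MSMS. Data are mean ± SEM, n ≥ 6, by one-way ANOVA.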

[11] = test system: primary human hepatocytes; settings: primary human hepatocytes ref 19; cited from earlier work
[12] = test system: FGF19; assay: FGF19 gene expression in Huh7 cells; type: cell-based, human; settings: 25-100 μM PM5S, 0.5 μM GW4064, 24 hours
In short: (§2)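 Relative mRNA was quantified by qPCR. Data are mean ± SEM, n = 3, by one-way ANOVA against the agonist-alone or vehicle group.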

[13] = Serum PM5S in gavaged mice by UPLC/MSMS; type: in vivo, mouse
In short: as §1

[14] = test system: NTCP; settings: NTCP-transfected Xenopus laevis oocytes ref 19; cited from earlier work
[15] = test system: BSEP; assay: BSEP gene expression in Huh7 cells; type: cell-based, human
In short: as §2

[16] = test system: SHP and MDR3; assay: SHP and MDR3 gene expression in Huh7 cells; type: cell-based, human; settings: 0-100 μM PM5S, 0.5 μM GW4064, 24 hours
In short: as §2

SMILES: C[C@H](CCC(=O)O)[C@H]1CC[C@H]2[C@@H]3[C@H](O)C[C@@H]4C[C@H](O)CC[C@]4(C)[C@H]3C[C@H](O)[C@]12C [CA, cholic acid, reference compound]
- Hepatic gene expression levels of Bsep, Mdr2, Ost-β, and Sult2a1 ([1]; CA group, 50 mg/kg versus vehicle): significantly induced

SMILES: C[C@H](CCC(=O)O)[C@H]1CC[C@H]2[C@@H]3[C@H](O)C[C@@H]4C[C@H](O)CC[C@]4(C)[C@H]3CC[C@]12C [CDCA, chenodeoxycholic acid, reference compound]
- BSEP expression induction [2]: 7.5 fold
- induction of BSEP gene expression [3]: 390%
- repression of CYP7A1 expression [3]: > 90%
- induction of SHP gene expression [3]: 481%

SMILES: C[C@H](O)[C@H]1CC[C@H]2[C@@H]3CC[C@H]4C[C@@H](OS(=O)(=O)[O-])CC[C@]4(C)[C@H]3CC[C@]12C.[Na+] [EPAS, epiallo-pregnanediol 3-sodium sulfate]
- activity of FXR in presence of CDCA [4]: inhibited
- FXR transactivation relative to vehicle-treated control [4]: 183%
- EC50 [4]: 22.6 µM
- CDCA-mediated recruitment of SRC-1 peptide to FXR-LBD [5]: inhibited
- recruitment of SRC-1 peptide to FXR-LBD by compound alone [5]: unable to induce

SMILES: CC(=O)C1CCC2C3CC[C@@H]4C[C@@H](OS(=O)(=O)O)CC[C@]4(C)C3CC[C@]12C (stereo partly drawn) [EPS, epipregnanolone sulfate]
- activity of FXR in presence of CDCA [4]: inhibited
- FXR transactivation relative to vehicle-treated control [4]: 125%
- EC50 [4]: 15.1 µM
- CDCA-mediated recruitment of SRC-1 peptide to FXR-LBD [5]: inhibited
- recruitment of SRC-1 peptide to FXR-LBD by compound alone [5]: unable to induce

SMILES: CC(C)c1onc(-c2c(Cl)cccc2Cl)c1COc1ccc(/C=C/c2cccc(C(=O)O)c2)c(Cl)c1 [GW4064, reference compound]
- 3HTC efflux ([6]; 0.5 μM GW4064 overnight, relative to vehicle): significantly increased
- increase in BSEP protein levels ([7]; relative to vehicle): 1.5 fold
- increase in secreted FGF19 ([8]; 0.5 μM GW4064, 24 hours): 2.8 fold

SMILES: CC(=O)[C@H]1CC[C@H]2[C@@H]3CC[C@H]4C[C@@H](OS(=O)(=O)O)CC[C@]4(C)[C@H]3CC[C@]12C [PM5S, epiallopregnanolone sulfate]
- BSEP expression [2]: modestly increased
- SHP expression induction [2]: to a lesser extent than CDCA
- efflux of bile acids [9]: reduce the efflux
- PM5S concentrations abrogating CDCA-mediated FXR transactivity [4]: ≥ 5 µM
- FXR transactivation relative to vehicle-treated control [4]: 182%
- EC50 [4]: > 83 µM
- serum CA levels [10]: significantly raised
- Na+-dependent and Na+-independent influx of taurocholate [11]: reduce
- GW4064-mediated FGF19 gene expression [12]: significantly reduced
- Serum PM5S mean concentration ± SEM ([13]; mice gavaged 50 mg/kg cholic acid + 500 mg/kg PM5S twice daily for 2 days): 3208.6 ± 1847.1 µM
- Serum PM5S mean concentration ± SEM ([13]; mice gavaged 50 mg/kg cholic acid twice daily for 2 days): 10.7 ± 9.6 µM
- GW4064-induced increase in 3HTC efflux ([6]; cotreated with 25 or 50 μM PM5S, 0.5 μM GW4064): abolished
- GW4064-mediated BSEP protein expression ([7]; 10 μM PM5S): inhibited
- BSEP protein expression ([7]; 25-100 μM PM5S): completely abolished
- levels of secreted FGF19 ([8]; 50 μM and 100 μM PM5S): reaching significance
- levels of secreted FGF19 ([8]; cotreatment with 10 μM and 25 μM PM5S): trend towards a reduction
- taurocholate uptake by NTCP [14]: competitively inhibit
- induction of Bsep and Mdr2 expression ([1]; CA+PM5S group compared to CA group): significantly abrogated
- Shp and Ntcp expression levels ([1]; CA+PM5S, CA and vehicle groups): no differences
- CDCA-mediated recruitment of SRC-1 peptide to FXR-LBD [5]: able to inhibit
- recruitment of SRC-1 peptide to FXR-LBD by compound alone [5]: unable to potentiate
- CDCA-mediated BSEP expression ([15]; all PM5S concentrations tested, 50 μM CDCA, 24 hours): significantly reduced
- GW4064-mediated BSEP gene expression ([15]; increasing PM5S doses (0-100 μM), 0.5 μM GW4064, 24 hours): completely abolished
- induction of BSEP gene expression [3]: 160%
- repression of CYP7A1 expression [3]: > 90%
- induction of SHP gene expression [3]: 200%
- GW4064-mediated SHP and MDR3 gene expression [16]: significantly abrogated
